Broadly, the IC50 is the midpoint of a concentration-inhibition curve. Low values mean greater potency, high ones weaker potency. The term LD50 denotes the dose expected to kill half of the subjects tested.

The text below walks through data of ChEMBL document CHEMBL4428026, “Discovery of New Monocarbonyl Ligustrazine-Curcumin Hybrids for Intervention of Drug-Sensitive and Drug-Resistant Lung Cancer” (J Med Chem, 2016).

Data set [1] concerns A549/CDDP. Briefly: Induction of ROS generation in human A549/CDDP cells 2.1 to 4.2 uM after 60 mins by DHE staining-based fluorescence assay. In kind it is functional, cell-based. Summed up:
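A549 or A549/DDP cells were treated in triplicate for 60 min with vehicle DMSO (0.1%, v/v) or a range of compound concentrations. Cells were stained with dihydroethidium, and intracellular ROS fluorescence was read on a microplate reader at 300 and 610 nm. Three independent experiments were run.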

A short description of data set [2]: Cytotoxicity against NHBE cells after 72 hrs by MTT assay. In kind it is cell-based. The conditions noted are these: Homo sapiens. Summed up:
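Cells (A549, A549/DDP, SPC-A-1, LTEP-G-2, non-tumor bronchial epithelial HBE) were exposed in triplicate to vehicle or compound for 72 h. MTT (5 mg/mL in PBS) was then added for 4 h, formazan was dissolved in DMSO, and absorbance was read at 570 nm. IC50 values were derived from viability.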
On the technique in general: Formazan colour is commonly taken as a measure of viable cells.

In data set [3] the target is T1, Thioredoxin reductase (Homo sapiens, UniProt Q16881+Q9NNW7+Q86VQ6). Nature of the data set: Inhibition of thioredoxin reductase (unknown origin) after 2 hrs by DTNB dye based microplate spectrophotometry. In kind it is protein assay. Summed up:
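NADPH-reduced TrxR (0.16 µM) was preincubated in triplicate with vehicle DMSO (0.1%, v/v) or varying compound concentrations for 2 h. It was then reacted with 2 mM DTNB and 200 µM NADPH for 3 min, and absorbance was read at 412 nm. IC50 was derived.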

The target of data set [4] is T1, Thioredoxin reductase. Nature of the data set: Inhibition of thioredoxin reductase in human A549/CDDP cells by DTNB dye based microplate spectrophotometry. In kind it is cell-based. Summed up:
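A549 or A549/DDP cells were treated with varying compound concentrations for 24 h, then harvested, homogenized and centrifuged. Protein (50 µg) was reacted in triplicate with NADPH and DTNB in TE buffer at 37 °C for 1 h, and TNB was read at 412 nm. Activity was taken from a purified-TrxR standard curve, and IC50 was derived.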

In data set [5] the test system is A549. Nature of the data set: Decrease in TrxR expression in human A549 cells at 2.1 to 4.2 uM after 24 hrs by Western blot method. In kind it is functional, cell-based. The gist of the method: (§1)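 Cells were plated at 1 × 10^6/well overnight, then treated 24 h with vehicle DMSO (0.1%, v/v) or compound (A549, 2.1 or 4.2 µM; A549/DDP, 0.6 or 1.2 µM). Lysis was at 4 °C. Lysates were run on SDS-PAGE (7.5% gel, 20 µg/lane) and immunoblotted with ECL detection; phospho-Akt Ser473 and phospho-ERK Thr202/Tyr204 were probed. Bands were normalized to GAPDH (TrxR, Trx) or β-actin. Three independent experiments were run.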
Background: Immunoblotting shows a protein as a band on a membrane.

Data set [6] deals with A549/CDDP. Briefly: Decrease in TrxR expression in human A549/CDDP cells at 0.6 to 1.2 uM after 24 hrs by Western blot method. The format is functional, cell-based. The gist of the method: as §1
The test system of data set [7] is A549. Nature of the data set: Decrease in Trx expression in human A549 cells at 2.1 to 4.2 uM after 24 hrs by Western blot method. In kind it is functional, cell-based. The gist of the method: as §1
For data set [8], the system named is A549/CDDP. Nature of the data set: Decrease in Trx expression in human A549/CDDP cells at 0.6 to 1.2 uM after 24 hrs by Western blot method. The format is functional, cell-based. Summed up: as §1
Data set [9] has as its system A549. Briefly: Induction of ROS generation in human A549 cells 2.1 to 4.2 uM after 60 mins by DHE staining-based fluorescence assay in presence of GSH. In kind it is functional, cell-based.
The subject of data set [10] is A549/CDDP. Nature of the data set: Induction of ROS generation in human A549/CDDP cells 0.6 to 1.2 uM after 60 mins by DHE staining-based fluorescence assay in presence of NAC. In kind it is functional, cell-based.
Data set [11] deals with A549/CDDP. Briefly: Induction of ROS generation in human A549/CDDP cells 0.6 to 1.2 uM after 60 mins by DHE staining-based fluorescence assay in presence of GSH. In kind it is functional, cell-based.
Data set [12] concerns A549. Nature of the data set: Induction of apoptosis in human A549 cells assessed as increase in Bax expression at 2.1 to 4.2 uM after 24 hrs by Western blot method. In kind it is functional, cell-based. Summed up: as §1
Data set [13] concerns A549. Briefly: Induction of apoptosis in human A549 cells assessed as increase in Bax to Bcl2 ratio at 2.1 to 4.2 uM after 24 hrs by Western blot method. In kind it is functional, cell-based. The gist of the method: as §1
Data set [14] relates to A549/CDDP. Briefly: Effect on NFkappaB expression in human A549/CDDP cells at 0.6 to 1.2 uM after 24 hrs by Western blot method. The format is functional, cell-based. The gist of the method:
as §1

The subject of data set [15] is A549/CDDP. Nature of the data set: Inhibition of NFkappaB phosphorylation in human A549/CDDP cells at 0.6 to 1.2 uM after 24 hrs by Western blot method. The format is cell-based. The gist of the method:
as §1

For data set [16], the system named is A549/CDDP. Briefly: Decrease in P-gp expression in human A549/CDDP cells at 0.6 to 1.2 uM after 24 hrs by Western blot method. The format is functional, cell-based. The gist of the method:
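A549/DDP cells were treated for 24 h with vehicle DMSO (0.1%, v/v) or 0.6 or 1.2 µM compound. Lysates were run on SDS-PAGE (7.5% gel, 20 µg/lane), blotted to PVDF and probed with anti-P-gp, with detection by ECL. P-gp was normalized to β-actin. Three independent experiments were run.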

In data set [17] the target is T2, ATP-dependent translocase ABCB1 (Homo sapiens, UniProt P08183). Nature of the data set: Inhibition of P-gp in human A549/CDDP cells assessed as accumulation of rhodamine 123 at 0.03 to 1.2 uM by flow cytometry. In kind it is cell-based. Summed up: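 A549/DDP cells were treated with compound (0.03-1.2 µM), with verapamil as the reference P-gp inhibitor. Intracellular rhodamine 123 accumulation was measured by flow cytometry.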

For data set [18], the target named is T2, ATP-dependent translocase ABCB1. Nature of the data set: Inhibition of P-gp ATPase activity in human A549/CDDP cells at 40 uM by luminescence assay (reference value: 706683 +/- 23554 RLU). The format is cell-based.
The nature of data set [19]: Acute toxicity in ICR mouse assessed as mortality at 200 to 450 mg/kg, ip measured at 1 hr post treatment. In kind it is organism-based. Particulars: in vivo. Summed up:
(§2)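 Male and female ICR mice (7 weeks), randomized, 10 per group, given one intraperitoneal dose at 200, 250, 300, 350, 400 or 450 mg/kg. Animals were watched for abnormal behaviour and deaths up to two weeks. Deaths were tallied at 1 h, 4 h, day 3 and days 4-14, with survival on day 14. LD50 was calculated with 95% confidence limits.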

The nature of data set [20]: Acute toxicity in ICR mouse assessed as survival at 350 mg/kg, ip measured on day 14. Particulars: in vivo. In kind it is organism-based. The gist of the method:
as §2

Data set [21] in a line: Acute toxicity in ICR mouse assessed as survival at 200 mg/kg, ip measured on day 14. The format is organism-based. The conditions noted are these: in vivo. The gist of the method:
as §2

Data set [22] can be described thus: Acute toxicity in ip dosed ICR mouse assessed as mortality measured up to 2 weeks. The format is organism-based. The conditions noted are these: in vivo. The gist of the method:
as §2

The nature of data set [23]: Toxicity in BALB/c nude mouse xenografted with human A549/CDDP cells assessed as body weight at 20 mg/kg, ip administered daily for 15 consecutive days measured on day 15 (reference value: 21 +/- 1.28 g). Particulars: in vivo. The format is organism-based. (In xenograft studies the graft and the host belong to different species.)
In data set [24] the test system is A549/CDDP. Briefly: Anticancer activity against human A549/CDDP cells xenografted in BALB/c nude mouse assessed as tumor growth inhibition at 20 mg/kg, ip administered daily for 15 consecutive days measured every 3 days. Particulars: read-out: TGI. In kind it is functional. The gist of the method:
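Both sexes of athymic BALB/c nude mice (4-5 weeks) were inoculated subcutaneously with A549/DDP cells (1 × 10^7/mouse). Once tumors reached 180-200 mm3, mice were randomized (n = 8). They received ip dosing daily for 15 consecutive days, with vehicle PBS/DMSO/cremophor-EL (8:1:1). Tumors were measured by caliper and volume was taken as width2 × length/2. Growth inhibition was taken from tumor weight (w/w).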

Structures are written as SMILES. Activity calls are given as the source filed them. The calls are words filed in the database; no cut-off is given here.

T2 sequence (P08183 whole entry): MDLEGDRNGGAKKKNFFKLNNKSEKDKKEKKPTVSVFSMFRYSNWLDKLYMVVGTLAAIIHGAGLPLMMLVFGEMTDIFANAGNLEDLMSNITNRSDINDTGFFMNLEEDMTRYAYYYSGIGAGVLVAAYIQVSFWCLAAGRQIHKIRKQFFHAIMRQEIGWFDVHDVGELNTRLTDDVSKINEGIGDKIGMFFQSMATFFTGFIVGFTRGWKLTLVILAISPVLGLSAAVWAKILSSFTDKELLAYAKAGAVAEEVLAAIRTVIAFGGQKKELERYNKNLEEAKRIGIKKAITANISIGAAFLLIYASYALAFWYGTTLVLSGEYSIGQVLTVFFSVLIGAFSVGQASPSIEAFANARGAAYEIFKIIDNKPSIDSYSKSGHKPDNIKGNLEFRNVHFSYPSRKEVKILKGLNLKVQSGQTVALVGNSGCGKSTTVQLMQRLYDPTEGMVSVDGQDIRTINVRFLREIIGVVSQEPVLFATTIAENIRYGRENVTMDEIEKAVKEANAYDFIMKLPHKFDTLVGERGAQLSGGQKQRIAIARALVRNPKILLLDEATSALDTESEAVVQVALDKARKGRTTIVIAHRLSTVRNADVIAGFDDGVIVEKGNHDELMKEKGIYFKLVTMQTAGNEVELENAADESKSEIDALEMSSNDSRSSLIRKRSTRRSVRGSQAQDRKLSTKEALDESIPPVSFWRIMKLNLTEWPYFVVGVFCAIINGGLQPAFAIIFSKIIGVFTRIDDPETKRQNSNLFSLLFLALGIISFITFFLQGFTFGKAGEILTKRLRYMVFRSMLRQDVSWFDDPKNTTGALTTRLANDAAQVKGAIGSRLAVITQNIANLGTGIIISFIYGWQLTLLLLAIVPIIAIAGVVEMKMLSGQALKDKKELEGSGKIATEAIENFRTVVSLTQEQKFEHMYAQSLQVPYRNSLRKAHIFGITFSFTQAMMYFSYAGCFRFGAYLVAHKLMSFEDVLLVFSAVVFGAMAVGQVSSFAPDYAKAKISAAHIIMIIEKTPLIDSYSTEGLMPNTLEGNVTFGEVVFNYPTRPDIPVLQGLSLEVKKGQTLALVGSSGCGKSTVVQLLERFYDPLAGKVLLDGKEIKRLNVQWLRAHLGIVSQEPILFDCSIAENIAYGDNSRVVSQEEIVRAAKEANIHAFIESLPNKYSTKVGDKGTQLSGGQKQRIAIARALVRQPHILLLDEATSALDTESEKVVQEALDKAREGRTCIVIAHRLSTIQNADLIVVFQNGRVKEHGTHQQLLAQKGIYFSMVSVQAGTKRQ

Turning to `COc1cc(/C=C/C(=O)/C=C/c2nc(C)c(C)nc2C)ccc1O`, the outcome in the data set on A549/CDDP [1], in the data set on A549 [5], with A549/CDDP [6], with A549 [7], in the data set on A549/CDDP [8] and with A549 [12] was Active. Also, the outcome in the data set on A549 [13] and in the data set with A549/CDDP [16] was Active. Moreover, the IC50 in data set [2] was found to be 21.3 µM; against Thioredoxin reductase [3], 2.95 µM; against Thioredoxin reductase [4] it was 1.22 µM. The outcome with A549 [9], in the data set on A549/CDDP [10], in the data set with A549/CDDP [11] and in the data set on A549/CDDP [14] was inactive. In addition, the inhibition result in the data set with A549/CDDP [15] was “Active”. Further, the “inhibition (INH)” value in [17] is on record as “Active”. In addition, the Activity in data set [18] is on record as 761592 RLU; in data set [19], “Non-Toxic”; in [23], 18.6 g. Also, the survival at 14 day was found to be 30% in data set [20] and 90% in data set [21]. The LD50 at 336 h in data set [22] came out at 285 mg/kg. The inhibition in vivo at 20 mg/kg in the data set on A549/CDDP [24] is 36%.
